Compounds with a hit are over-represented: about 2.3% of the library has one in this group of screens.
CHT PAM: CHT positive allosteric modulators, primary screen, cell-based, membrane potential dye, choline EC20 | High affinity choline transporter 1 (Homo sapiens), Q9GZV3 | CHT-expressing cells; stronger effect = higher value; LV-AA mutant CHT in HEK293 cells | B-score at 10 µM | 310,000 tested, 0.49% active | AID 488977, 2010;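 active means initial fluorescence not abnormally high and integrated response B-score, plate-corrected, over 3 SD above library mean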
pCIP destab: p/CIP-EGFP fusion destabilizers, primary screen, fluorescence, F442A cells | 290,000 tested, 0.01% active | Q05BA5 | decrease of EGFP signal, % at 10 µM | AID 1984, 2009 | 16 h;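 active means EGFP signal decrease of at least 30% at 10 µM or well 3 SD below plate mean, unless failing retest; inactive means the rest, including hits failing retest or dose response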
GPR7 antag: GPR7 receptor antagonists, primary screen, cell-based, fluorescence, single concentration; Neuropeptides B/W receptor type 1 (Homo sapiens), P48145; GPR7-expressing cells, fluorescence antagonist assay; inhibition, % at 4.4 µM; 290,000 tested, 1.1% active; AID 1861, 2009; in the data active means inhibition above about 16%, passing the limit was not always enough;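 further: cells stimulated with the agonist NPW; 0% = agonist with vehicle and 100% = vehicle without agonist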
Target sequence (P48145 whole entry, looked up): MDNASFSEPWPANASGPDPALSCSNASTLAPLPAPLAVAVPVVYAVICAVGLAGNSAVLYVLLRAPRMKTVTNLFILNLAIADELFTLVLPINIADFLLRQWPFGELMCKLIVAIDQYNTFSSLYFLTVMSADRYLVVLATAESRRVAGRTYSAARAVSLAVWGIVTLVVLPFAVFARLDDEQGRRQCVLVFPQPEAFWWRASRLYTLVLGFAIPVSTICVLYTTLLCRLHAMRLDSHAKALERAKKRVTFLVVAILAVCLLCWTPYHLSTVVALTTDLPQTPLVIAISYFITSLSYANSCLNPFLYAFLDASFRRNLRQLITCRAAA
Pemphigus Ab inh: inhibitors of pemphigus antibody binding to DSG3, primary screen, biochemical, bead-based, flow cytometry, scFv-GFP; AID 588358, 2011; 310,000 tested, 0.48% active; DSG3-coupled beads, scFv-anti-DSG3-GFP binding; stronger effect = lower value; Desmoglein-3 (Homo sapiens), P32926; binding (percent of control), % at 10 µM;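 active means binding more than 3 SD below its plate's average and above zero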;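 further: hits lower antibody fragment binding to DSG3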
T cell HTS: modulators of CD8 T cell-vesicle binding, primary screen, mouse 2C CD8+ T cells, flow cytometry; 330,000 tested, 0.068% active; response (vesicle binding), % at 7 µM; 2C CD8+ T cell-vesicle binding; stronger effect = lower value;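 active means response, share of CD8 T cells binding vesicles, and their 90th percentile fluorescence all below set limits, cut at about 80% in these data, passing the limit was not always enough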;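 further: values below 100% mean blocked vesicle binding to the CD8+ T cells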
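System: murine 2C transgenic CD8+ T lymphocytes; also added: QL9-loaded Drosophila micro-vesicles; times: binding 1.5 h at 37 °C; measured by: flow cytometry, PE anti-B7-1 (FL2) versus Alexa647 anti-CD8 (FL8), PFA-fixed; control set: Peptide-free naked vesicles (low) and QL9 vesicles with 0.7% DMSO vehicle (high)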
CHT block: inhibitors of human choline transporter CHT. High affinity choline transporter 1 (Homo sapiens), Q9GZV3. B-score at 10 µM. CHT-expressing cells, membrane potential dye, choline response; stronger effect = lower value. 310,000 tested, 0.86% active;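 active means B-score over 3 SD under the library average, and starting fluorescence ratio not unusually high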;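 further: choline stimulus applied at its EC90 after an EC20 pre-addition; B-score computed on integrated fluorescence ratio after choline addition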
GPR7 antag conf: GPR7 receptor antagonists, confirmation, cell-based, fluorescence, single concentration; shares compounds with GPR7 antag; GPR7-expressing cells, calcium fluorescence antagonist mode; inhibition, % at 4.4 µM; 2,400 tested, 52% active; in the data active means inhibition above about 24%;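 further: stimulated with the GPR7 agonist NPW; 0% = agonist plus vehicle and 100% = vehicle alone without agonist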
MCHR1 antagonist: MCHR1 antagonists in cells, counter-screen for GPR7 antagonist project, cell-based, fluorescence, human; shares compounds with GPR7 antag; MCHR1-expressing cells, fluorescence antagonist assay; inhibition, % at 4.4 µM; 2,400 tested, 62% active; in the data active means inhibition above about 22%;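 further: 0% = vehicle with agonist and 100% = vehicle without agonist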
* = called active by the depositor; i = inactive; ? = inconclusive; . = no result shown.

SMILES	CHT PAM	pCIP destab	GPR7 antag	Pemphigus Ab inh	T cell HTS	CHT block	GPR7 antag conf	MCHR1 antagonist
CC(C)CN(C(=O)COC(=O)CCSc1ccc(Cl)cc1)c1c(N)n(Cc2ccccc2)c(=O)[nH]c1=O	.	.	.	95	.	.	.	.
O=C(c1ccccc1)c1ccc(O)c(O)c1O	.	.	.	97	.	.	.	.
COc1ccc2c3c(cccc13)C(=O)CC2	i	-38	34*	98	188	i	-23	33*
CN(C)CCNc1nc2sc3c(c2c(=O)n1CCc1ccccc1)CCCCC3	i	-21	26*	108	94	i	43*	57*
O=C(Nc1ccccc1)C(Cc1ccccc1)c1ccccc1 (centres undefined)	.	.	.	121	.	.	.	.
CSc1ccc(NC(=O)NCCCN2CCC(Cc3ccccc3)CC2)cc1	i	6	29*	106	400	i	26*	33*
CC1CN(C(=O)c2ccc(NS(=O)(=O)c3ccc(C(C)(C)C)cc3)cc2)CC(C)O1 (centres undefined)	.	-1	33*	104	.	.	32*	42*
COc1cccc(CN2CCN(C(=O)Nc3ccc([N+](=O)[O-])cc3)CC2)c1	i	5	29*	100	403	i	41*	68*
CC(=O)c1cccc(NC(=O)c2ccc3c(c2)CCCC3)c1	i	-17	43*	111	885	i	8	41*
O=C(NC(=S)Nc1ccc(F)c([N+](=O)[O-])c1)c1ccccc1F	i	1	5	76	664	i	.	.
COc1ccc(Cl)cc1N(C(=O)c1ccco1)C(C(=O)NC1CCCC1)c1ccco1 (centres undefined)	i	4	29*	.	252	i	28*	22*
C/C(CC1CC(C)OC1=O)=N\NC(N)=S (centres undefined)	i	-14	3	101	980	i	.	.
CCOC(=O)c1ccc(NS(=O)(=O)c2ccc3c(c2)n(C)c(=O)n3C)cc1	i	-19	-10	?	154	i	.	.
CCc1ccc(NC(=O)c2nc(S(=O)(=O)Cc3ccccc3)ncc2Cl)cc1	i	-11	56*	119	403	i	88*	103*
COC(=O)c1ccc(Cn2cnc3c(Cl)ncnc32)cc1	.	.	.	115	.	.	.	.
COc1ccc(CC2(CO)CCN(Cc3nc(C(C)C)cs3)CC2)cc1	i	-2	25*	98	152	i	8	40*
COCCNC(=S)Nc1ccc(S(=O)(=O)Nc2ncccn2)cc1	i	1	25*	101	632	i	-8	-6
Clc1cccc(CON/C=N/c2ncnc3sccc23)c1	i	0	37*	112	215	i	14	40*
Cc1ccccc1CC1(CO)CCCN(C(=O)c2cc(Cl)ccc2F)C1 (centres undefined)	i	10	.	101	295	i	.	7
CN(Cc1ccccc1)C1=CC(=[N+]2CCCC2)CC(C)(C)C1	i	-18	29*	98	266	i	49*	38*
CS(=O)(=O)N1CCc2cc(-c3csc(NC(=O)Cc4cccs4)n3)ccc21	i	-12	39*	100	153	i	69*	83*
CCc1nn(CC(=O)N2CCN(CC)CC2)c(=O)c2cc3sccc3n12	i	-3	21*	113	36	i	-9	-3
CN(C)CCN(C(=O)/C=C/c1cccs1)c1nc2ccc(Br)cc2s1	i	-11	25*	104	472	i	59*	68*

Screening data deposited in PubChem by several laboratories.
